In the library only some 10% were active in any assay of this set; here they are far more common.
PMI act hi M6P: increases human PMI activity with near-saturating mannose 6-phosphate | activation factor at 20 µM | coupled PMI enzyme assay, resazurin fluorescence, 20 min; hits give high values; 1 = untreated enzyme, 0 = substrate-free blank | AID 1216 | hit rate 0.34% among 190,000 | P34949;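 active = activation factor of 2 or more at 20 µM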
Target sequence (P34949 whole entry, looked up): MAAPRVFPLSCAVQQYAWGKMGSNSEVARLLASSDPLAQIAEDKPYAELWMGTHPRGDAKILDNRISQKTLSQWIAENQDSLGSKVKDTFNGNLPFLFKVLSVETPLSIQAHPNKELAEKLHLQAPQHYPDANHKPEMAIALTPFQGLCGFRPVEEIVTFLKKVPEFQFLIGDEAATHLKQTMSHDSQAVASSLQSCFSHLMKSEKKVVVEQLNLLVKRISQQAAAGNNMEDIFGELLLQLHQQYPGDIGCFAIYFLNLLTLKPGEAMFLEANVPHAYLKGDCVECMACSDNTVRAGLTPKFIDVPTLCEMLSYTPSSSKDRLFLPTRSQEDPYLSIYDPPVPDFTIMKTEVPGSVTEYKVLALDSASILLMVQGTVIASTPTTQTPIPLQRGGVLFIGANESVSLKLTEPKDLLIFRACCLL
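Test system: Human PMI in coupled enzyme assay | Input: 15 ng/mL PMI | Medium: HEPES-buffered pH 7.4 with magnesium and detergent | Compound: One concentration, 20 µM, in 1% DMSO | Incubation: Enzyme reaction with compound 20 min at room temperature | Detection: Diaphorase-driven resazurin-to-resorufin fluorescence, excitation 544, emission 590 nm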
L major viab: Leishmania major promastigote growth inhibition; Leishmania major promastigotes, resazurin fluorescence viability; inhibition, % at 10 µM; AID 1063; hit rate 9% among 200,000; in the data active = inhibition above about 50%;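 also: promastigotes grown with compound for 44 hours at 28 °C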
WT yeast gro inh: growth inhibition of WT yeast, mitochondrial fusion screen; mitochondrial fusion phenotypic screen, WT strain; inhibition, % at 10 µM; hit rate 2.1% among 190,000; in the data active = inhibition above about 58%; tested in S. cerevisiae
PMI activator: phosphomannose isomerase (human) activation. purified human PMI, coupled resazurin fluorescence, 20 min; hits give high values; 1 = vehicle control, 0 substrate-free wells. activation factor at 20 µM. hit rate 0.005% among 190,000. AID 1214;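 active = activation factor of 2 or more at 20 µM, relative to plate controls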
Diaphorase act: activates diaphorase or chemically reduces, flagging diaphorase assay artifacts; hit rate 0.005% among 190,000; AID 1229; activation factor at 20 µM; Diaphorase/resazurin coupled assay, resorufin fluorescence, 16 min; hits give high values; 1 = vehicle wells, 0 = NADH-free wells;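 active = diaphorase activity raised at least twofold by the compound at 20 µM; inactive = activation factor below 2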
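Material: bacterial diaphorase enzyme (C. kluyveri); amount: enzyme 0.07 U/mL final; reagent: NADH substrate 0.114 mM plus resazurin dye 0.1 mM, final; doses: single compound dose of 20 µM, 1% DMSO final; timing: 16 min enzyme reaction, ambient temperature; measured by: fluorescence of resorufin, 544 nm excitation, 590 nm emission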
Each line names hits and unclear results; the compound was inactive in the other large screens.

CCOC(=O)C1=C(C)N(C)C(C)=C(C(=O)OCC)C1c1cccnc1	L major viab 95
CCCCOc1ccc(C(O)(CCC)CCN2CCOCC2)cc1 (centres undefined)	none
O=C1CS/C(=N/N=C/c2ccc(OS(=O)(=O)c3ccccc3)cc2)N1	none
O=C(c1ccccc1)c1cc(Cl)ccc1N1C(=O)C=CC1=O	WT yeast gro inh 85
Cc1ccsc1/C=C/c1ccc2cccc(O)c2n1	L major viab 98.2
Cc1cccnc1CN1CCN(Cc2nc(C(c3ccccc3)c3ccccc3)no2)CC1	none
Cc1cc(Br)ccc1SCC(=O)OCC(=O)N1CCN(C(=O)c2ccco2)CC1	none
Cc1cc(C)cc(N=c2c([N+](=O)[O-])nn(-c3ccc4c(c3)OCCO4)n2O)c1	L major viab 85
CC1=CCC2C(=O)N(CCc3c[nH]c4ccccc34)C(=O)C2C1 (centres undefined)	L major viab 97.9
Cc1cc(N2CCN(C)CC2)nc2ccc(NC(=O)c3ccc4c(c3)OCO4)cc12	L major viab 100
COC(=O)c1ccccc1NC(=S)N(Cc1ccc2c(c1)OCO2)Cc1cc2ccc(OC)cc2[nH]c1=O	L major viab 58.1
O=C(COC(=O)c1cncc(Br)c1)NC1CCCC1	none
CCC(NC(=O)c1ccccc1NC(=O)c1ccco1)C(=O)O (centres undefined)	L major viab 89.0
CCCC(=O)Nc1cc(S(=O)(=O)N(CC)CC)ccc1Cl	none
O=C(NC(=S)N1CCN(Cc2ccc3c(c2)OCO3)CC1)c1ccc(Cl)cc1	WT yeast gro inh 62
O=C(COc1ccccc1)NNc1nc2c(F)cc(F)cc2s1	none
CCN(CC)c1ccc2c(C)c(CN3CCOCC3)c(=O)oc2c1	L major viab 100.2
CCOC(=O)C1(CC2CCCCO2)CCN(Cc2nccn2-c2cccc(C)c2)CC1 (centres undefined)	L major viab 52.5
c1ccc(-c2nnn(C34CC5CC(CC(C5)C3)C4)n2)cc1	WT yeast gro inh 81
O=C(c1ccncc1)c1ccc(N2CCN(C3CC(=O)N(Cc4ccccc4)C3=O)CC2)cc1 (centres undefined)	L major viab 98
CC1=C(C(=O)Nc2ccc(C)cc2C)C(c2ccc(Cl)cc2)n2nc(C(=O)OC(C)C)nc2N1 (centres undefined)	none
CCC(C)c1ccc(OCCCCN2CCOCC2)cc1 (centres undefined)	L major viab 97.0
O=C(NN1C(=O)/C(=C\c2cccnc2)SC1=S)C(c1ccccc1)c1ccccc1	none
O=C(Nc1ccc2c(c1)OCCO2)c1ccc(Br)s1	L major viab 54
COc1ccc(-n2c3c(cc(C(=O)NCc4ccco4)c2=O)C(=O)CC(C)(C)C3)cc1	L major viab 54.5
Cc1cccc(N/N=C/c2ccccc2O)c1	PMI act hi M6P 2.8
COc1ccccc1-c1c(-c2ccc(OCC(=O)NN)cc2O)n[nH]c1C(F)(F)F	L major viab 87
CCCNC(=S)NC1CC2CCC(C1)N2Cc1ccccc1 (centres undefined)	L major viab 66 (no result: WT yeast gro inh)
O=C(O)CCc1nnc(SCC(=O)Nc2cccc(C(F)(F)F)c2)[nH]c1=O	none
CCc1ccc(CNc2ccc3c(c2)ncn3C)cc1	none
COc1cccc(NC2=C(Cl)C(=O)OC2OC(=O)c2ccco2)c1 (centres undefined)	none
O=C(O)C1CC=CCC1C(=O)NNc1ccccc1 (centres undefined)	PMI act hi M6P 2.7
O=[N+]([O-])c1cc(C(F)(F)F)ccc1N1CCCNCC1	L major viab 79
O=C(Nc1cc(S(=O)(=O)N2CCOCC2)ccc1Cl)C(=O)c1c(-c2ccccc2)cc2ccccn12	WT yeast gro inh 99
CSc1nc(-c2ccc(C)cc2)[nH]c1S(=O)(=O)c1ccccc1	L major viab 55.7
N=c1c2c(-c3ccccc3)c(-c3ccccc3)n(Cc3ccco3)c2ncn1CCN1CCOCC1	L major viab 100 (no result: WT yeast gro inh)
FC(F)(F)c1cc(-c2ccccc2)nc(NCC2CCCO2)n1 (centres undefined)	none
CCC1(CC)N=C(c2ccccc2)C(=S)N1	none
OC1(c2cccnc2)CCN(Cc2nnnn2Cc2ccccc2)CC1	none
COc1ccc(CNC(=O)NC2CCCCC2)cc1	none
COc1ccc(NC(=O)C2CCCN2C(=O)OC(C)(C)C)cc1 (centres undefined)	none
COc1ccc(OC)c2c(C)cc(N3CCN(C(=O)c4ccc(Cl)cc4)CC3)nc12	none
COc1cc(NC(=O)c2ccc(C(C)(C)C)cc2)c(OC)cc1NC(=O)CN1CCCCC1	WT yeast gro inh 70
O=C1NCCN(Cc2cccc(Oc3ccccc3)c2)C1CC(=O)N1CCCO1 (centres undefined)	none
CCOc1ccccc1NC(=O)Cn1c(=O)n(-c2ccccc2)c(=O)c2oc3ccccc3c21	none
CCOc1ccc(-n2cc(C(=O)Nc3ccc(Cl)cn3)c3cc(OC)c(OC)cc3c2=O)cc1	none
COc1cc(/C=N/NC(=O)CCN2CCN(c3ccccc3)CC2)cc(OC)c1OC	none
CCCN(CCC)CCCOC(=O)c1ccc(Cl)cc1Cl	L major viab 90
Cc1ccc(C(c2c(C)[nH][nH]c2=O)c2c(C)[nH][nH]c2=O)cc1[N+](=O)[O-]	L major viab 58
CCN(CC)S(=O)(=O)c1ccc(Cl)c(NC(=O)COC(=O)/C=C/c2ccc(O)c(OC)c2)c1	none
Cc1cc(/C=C2/C(=N)N3C(=NC2=O)SN=C3S(C)(=O)=O)c(C)n1-c1ccc(F)cc1	none
Cn1nc(C(F)(F)F)c2cc(C(=O)Nc3ccc(Cl)cc3)sc21	WT yeast gro inh 74.0
CCOc1ccc(/C=C/C(=O)c2ccccc2)cc1OC	L major viab 99.4
CCCN1CCC(=NNc2ccc(S(=O)(=O)N(CC)CC)cc2[N+](=O)[O-])CC1	L major viab 100
CNC(=O)c1cc2cc(OC)ccc2n1CCN(Cc1ccccc1)Cc1ccccc1	L major viab 100.2
O=C(COC(=O)C1CC2C=CC1C2)Nc1cccc(S(=O)(=O)N2CCCCCC2)c1 (centres undefined)	none
Cc1ccccc1NS(=O)(=O)c1ccc2[nH]c(=O)[nH]c2c1	none
CCOC(=O)c1c(-c2ccccc2)oc2ccc(O)c(CN3CCCC3)c12	L major viab 99
OC(COCc1ccccc1)CN1CCCC1 (centres undefined)	none
CSc1ccc(/C=N/NC(=O)CNc2ccc3ccccc3c2)cc1	WT yeast gro inh 65
CC(C)CC1=NN(C(=O)c2ccco2)C(O)(C(F)(F)F)C1 (centres undefined)	none
O=C(C1CCN(C2CCN(CC3CC=CCC3)CC2)CC1)N1CCOCC1 (centres undefined)	L major viab 76.2
O=C(COC(=O)CCSc1ccc(Cl)cc1)NCc1ccccc1	L major viab 60

Screens (PubChem BioAssay)
